Active and inactive are the calls of the source.
Columns and labels:
[1] = Drug metabolism in human liver microsomes at 1 uM incubated for 1 hr in presence of NADPH by UPLC-MS analysis; type: ADME, Microsome; conditions: read-out: Drug metabolism
Summary of the method: (§1)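 Liver microsomes, compound 1 µM, 37 °C for 1 h in 50 mM Na/K phosphate pH 7.4, 3 mM MgCl2, NADPH-regenerating system, CYP 0.3 nmol/mL. Aliquots at 0, 10, 20, 40, 60 min quenched with cold acetonitrile, supernatants by UPLC-MS/MS; % parent remaining at end reported. Terfenadine as positive control.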

[2] = Stability of compound in aqueous HCl solution at pH 2 after 24 hrs by HPLC analysis; type: physicochemical; conditions: buffer, pH 2, 24 h
Summary of the method: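 Compound (25 μL of 10 mM DMSO stock) added to 1 mL aqueous buffered solution, pH 2 or pH 7.4, stirred 24 h at room temperature, analyzed by HPLC-MS; deemed stable if peak area remained 95–105%.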

[3] = Drug metabolism in mouse liver microsomes at 1 uM incubated for 1 hr in presence of NADPH by UPLC-MS analysis; type: ADME, Microsome; conditions: read-out: Drug metabolism; summary of the method: as §1
Mus musculus = assay: Antiallodynic activity in CD-1 mouse model of capsaicin-induced mechanical allodynia assessed as increase in paw withdrawal threshold at 32 mg/kg, sc administered 30 mins before capsaicin addition and measured after 15 mins in presence of sigma1 receptor agonist PRE-084 by von-Frey test; type: functional, organism-based
Summary of the method: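 Female CD-1 mice pretreated sc with σ1 agonist PRE-084 (32 mg/kg) 5 min before sc test compound; 30 min later capsaicin 1 µg intraplantar. After 15 min, 0.5 g electronic von Frey stimulus on secondary hyperalgesia area; withdrawal latency averaged over three trials, 50 s cutoff. Effect as % antiallodynia versus HPMC-treated; 6-8 animals, one-way ANOVA plus Bonferroni.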

[4] = biological target: Alpha-1A adrenergic receptor (Homo sapiens) (UniProt P35348); assay: Displacement of [3H]prazosin from human adrenergic alpha1A receptor at 1 uM after 90 mins by scintillation counting method relative to control
Sequence of Alpha-1A adrenergic receptor (Homo sapiens) (P35348 whole entry): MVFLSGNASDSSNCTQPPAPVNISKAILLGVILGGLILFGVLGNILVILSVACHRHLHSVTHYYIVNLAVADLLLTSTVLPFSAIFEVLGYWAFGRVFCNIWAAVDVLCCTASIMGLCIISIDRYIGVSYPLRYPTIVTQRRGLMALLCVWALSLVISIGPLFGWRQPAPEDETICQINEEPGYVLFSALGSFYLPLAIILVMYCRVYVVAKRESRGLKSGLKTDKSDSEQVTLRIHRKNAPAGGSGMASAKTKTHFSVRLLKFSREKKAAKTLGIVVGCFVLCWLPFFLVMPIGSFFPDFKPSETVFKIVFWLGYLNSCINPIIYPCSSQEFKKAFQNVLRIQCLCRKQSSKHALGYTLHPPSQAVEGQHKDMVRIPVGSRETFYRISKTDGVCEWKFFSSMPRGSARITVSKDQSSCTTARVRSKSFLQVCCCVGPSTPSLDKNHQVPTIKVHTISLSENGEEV
Summary of the method: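 α1A adrenoceptor-enriched human membranes (10 µg), 0.2 nM [3H]prazosin in 50 mM HEPES, 5 mM MgCl2, 1 mM CaCl2, 0.2% BSA, pH 7.4; 90 min at 25 °C; 1 µM prazosin for nonspecific binding. Compound tested at 1 µM; bound ligand collected by filtration.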

[5] = biological target: Sigma non-opioid intracellular receptor 1 (Cavia porcellus, UniProt Q60492); type: cell membranes;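 further: radioligand displacement of [3H]-(+)-pentazocine from guinea pig brain cortex membranes, 120 min incubation, bound radioactivity read by scintillation counting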
Sequence of Sigma non-opioid intracellular receptor 1 (Q60492 whole entry): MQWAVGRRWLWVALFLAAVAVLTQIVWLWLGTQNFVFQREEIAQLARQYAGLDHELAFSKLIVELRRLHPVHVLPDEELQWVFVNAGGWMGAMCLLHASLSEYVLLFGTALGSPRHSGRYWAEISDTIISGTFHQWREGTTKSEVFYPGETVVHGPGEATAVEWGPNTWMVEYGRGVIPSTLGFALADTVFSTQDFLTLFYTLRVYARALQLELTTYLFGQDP

[6] = biological target: Sodium-dependent noradrenaline transporter (Homo sapiens) (UniProt P23975); assay: Displacement of [3H]nisoxetine from recombinant human norepinephrine transporter at 1 uM after 60 mins by scintillation counting method relative to control
Sequence of Sodium-dependent noradrenaline transporter (Homo sapiens) (P23975 whole entry): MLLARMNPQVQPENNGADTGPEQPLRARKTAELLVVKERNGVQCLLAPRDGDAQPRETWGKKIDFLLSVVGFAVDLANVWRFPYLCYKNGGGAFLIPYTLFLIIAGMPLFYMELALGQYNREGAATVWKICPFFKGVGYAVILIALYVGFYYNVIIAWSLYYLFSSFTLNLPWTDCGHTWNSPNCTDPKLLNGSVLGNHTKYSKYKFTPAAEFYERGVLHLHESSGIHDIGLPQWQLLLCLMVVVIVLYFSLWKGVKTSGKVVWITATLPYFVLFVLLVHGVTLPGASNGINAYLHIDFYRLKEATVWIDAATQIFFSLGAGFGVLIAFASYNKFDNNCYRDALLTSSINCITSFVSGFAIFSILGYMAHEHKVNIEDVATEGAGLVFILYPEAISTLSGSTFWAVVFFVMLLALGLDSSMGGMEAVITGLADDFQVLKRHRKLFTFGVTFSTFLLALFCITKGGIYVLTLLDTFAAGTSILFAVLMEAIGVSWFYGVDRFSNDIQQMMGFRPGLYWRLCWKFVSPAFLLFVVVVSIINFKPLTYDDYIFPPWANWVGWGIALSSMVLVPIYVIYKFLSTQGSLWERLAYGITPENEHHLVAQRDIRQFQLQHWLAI
Summary of the method: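 Human NET-enriched membranes (1 μg), 5 nM [3H]nisoxetine in 50 mM Tris-HCl, 120 mM NaCl, 5 mM KCl, pH 7.4, 1% DMSO final; 60 min at 4 °C; 10 μM desipramine for nonspecific binding. Single 1 μM compound; filtration, displacement of radioligand.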

[7] = biological target: Sodium-dependent dopamine transporter (Homo sapiens) (UniProt Q01959); assay: Displacement of [3H]GBR12935 from human DAT at 1 uM after 120 mins by scintillation counting method relative to control
Sequence of Sodium-dependent dopamine transporter (Homo sapiens) (Q01959 whole entry): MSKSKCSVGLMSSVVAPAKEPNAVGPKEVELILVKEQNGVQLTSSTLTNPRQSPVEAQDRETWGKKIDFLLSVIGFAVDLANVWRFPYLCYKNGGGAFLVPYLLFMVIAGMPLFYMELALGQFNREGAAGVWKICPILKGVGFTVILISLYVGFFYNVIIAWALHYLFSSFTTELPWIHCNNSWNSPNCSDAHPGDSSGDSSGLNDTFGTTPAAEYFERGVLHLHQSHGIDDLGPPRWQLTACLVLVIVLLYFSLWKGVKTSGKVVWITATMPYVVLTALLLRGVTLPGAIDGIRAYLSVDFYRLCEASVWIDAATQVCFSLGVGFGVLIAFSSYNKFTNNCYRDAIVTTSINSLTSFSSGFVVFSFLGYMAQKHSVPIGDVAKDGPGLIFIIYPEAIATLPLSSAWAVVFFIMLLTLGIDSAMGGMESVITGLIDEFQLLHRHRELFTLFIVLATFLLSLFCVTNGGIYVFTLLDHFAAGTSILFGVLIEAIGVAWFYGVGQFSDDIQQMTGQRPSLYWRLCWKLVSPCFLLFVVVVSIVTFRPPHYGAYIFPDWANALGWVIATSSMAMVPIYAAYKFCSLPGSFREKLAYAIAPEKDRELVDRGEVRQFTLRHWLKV
Summary of the method: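 DAT-enriched human membranes (5 µg), 2 nM [3H]GBR12935 in 50 mM Tris-HCl/100 mM NaCl pH 7.4, 0.1% DMSO, 120 min at 4 °C; 10 µM GBR12909 for nonspecific binding. Compound at 1 µM; displacement measured after filtration.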

[8] = biological target: Sodium-dependent serotonin transporter (Homo sapiens) (UniProt P31645); assay: Displacement of [3H]imipramine from human serotonin transporter at 1 uM after 30 mins by scintillation counting method relative to control
Sequence of Sodium-dependent serotonin transporter (Homo sapiens) (P31645 whole entry, looked up): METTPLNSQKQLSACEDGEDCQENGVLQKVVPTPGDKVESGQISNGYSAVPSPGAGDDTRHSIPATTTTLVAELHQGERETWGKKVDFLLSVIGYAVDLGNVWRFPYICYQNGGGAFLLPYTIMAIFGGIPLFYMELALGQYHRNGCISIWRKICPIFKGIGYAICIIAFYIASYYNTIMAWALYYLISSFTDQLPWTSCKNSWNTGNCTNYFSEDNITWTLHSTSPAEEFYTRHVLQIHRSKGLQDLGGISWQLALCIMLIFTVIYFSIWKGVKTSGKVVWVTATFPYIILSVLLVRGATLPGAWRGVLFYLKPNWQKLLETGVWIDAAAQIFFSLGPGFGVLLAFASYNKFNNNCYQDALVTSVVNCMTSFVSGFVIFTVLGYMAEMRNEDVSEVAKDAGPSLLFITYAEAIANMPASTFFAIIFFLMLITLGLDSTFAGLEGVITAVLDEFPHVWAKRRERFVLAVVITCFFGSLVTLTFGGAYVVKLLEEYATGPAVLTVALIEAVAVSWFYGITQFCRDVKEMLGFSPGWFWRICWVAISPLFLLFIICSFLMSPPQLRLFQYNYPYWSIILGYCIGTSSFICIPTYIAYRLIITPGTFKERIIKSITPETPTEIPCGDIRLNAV
Summary of the method: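 Human SERT-enriched membranes (3.5 μg) incubated 30 min at 27 °C with 3 nM [3H]imipramine in Tris-HCl/120 mM NaCl/5 mM KCl pH 7.4, 0.1% DMSO; 200 μM imipramine for nonspecific binding. Compound at 1 μM; displacement after filtration.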

[9] = Selectivity ratio of Ki for GluN2B/GluN1a (unknown origin) expressed in mouse L(tk-) cell membranes to Ki for sigma1 receptor in guinea pig brain cortex membranes; type: cell-based

metabolised at 1 h, 1 µM [1]: 100%
Stability [2]: Stable
metabolised at 1 h, 1 µM [3]: 100%
inhibition [4]: < 50%
Ki [5]: 6.6 nM
inhibition [6]: < 50%
inhibition [7]: < 50%
inhibition [8]: < 50%
SMILES: COc1ccc2c(c1)CCN(CCC(F)Cc1ccccc1)CC2 (stereo not given)
Activity (Mus musculus): Active
Ratio Ki [9]: < 18

From ChEMBL document CHEMBL4393719, “Tetrahydro-3-benzazepines with fluorinated side chains as NMDA and σ1 receptor antagonists: Synthesis, receptor affinity, selectivity and antiallodynic activity” (Eur J Med Chem, 2019)
